Tested on: N2a
Assay: Cytotoxicity against mouse Neuro-2a cells assessed as reduction in cell viability incubated for 72 hrs by MTT assay
Assay type: functional, cell-based
Procedure, shortened: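 Murine neuroblastoma neuro-2A cells were tested over a range of concentrations, with four technical replicates per concentration. Each assay was run in triplicate. Doxorubicin served as the positive control. EC50 was taken from concentration–viability curves.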

Structure (SMILES)	EC50 [µM]
C#CCCCCC/C(=C/Cl)CC[C@H](O)/C=C(\C)[C@H](O)CC=C	> 50
COC1=CC(=O)O[C@@H]([C@H](C)C[C@H](C)CC(C)=O)C1	> 100
C#CCCC/C(=C/Cl)C[C@H](O)CC[C@@H](C)C[C@@H](C)[C@H](O)CCCC[C@@H](C)[C@H](O)CC=C	12
C[C@H](CC[C@@H](O)C/C(=C/Cl)CCCC#CBr)C[C@@H](C)[C@@H](O)C/C=C/Cl	> 100
C=CC[C@@H](OC(C)=O)[C@H](C)CCCC[C@@H](OC(C)=O)[C@H](C)C[C@H](C)CC[C@H](C/C(=C\Cl)Cc1ccccc1)OC(C)=O	> 100
C[C@H](CC[C@@H](O)C/C(=C/Cl)Cc1ccccc1)C[C@@H](C)[C@@H](O)C/C=C/Cl	24
C[C@H](CC[C@@H](O)C/C(=C\Cl)Cc1ccccc1)C[C@@H](C)[C@@H](O)C/C=C/Cl	13
CCC(=O)N(C)CCC/C(=C\Cl)C/C=C(\C)C[C@@H](C)C[C@@H](C)[C@H]1CC(OC)=CC(=O)O1	14
C#CCCC/C(=C\Cl)C[C@H](O)CC[C@@H](C)C[C@@H](C)[C@@H](O)C/C=C/Cl	40
C=CC[C@@H](O)[C@H](C)CCCC[C@@H](O)[C@H](C)C[C@H](C)CC[C@@H](O)C/C(=C\Cl)Cc1ccccc1	6.5
C=CC[C@H](O)[C@H](C)C[C@H](C)CC[C@@H](O)C/C(=C\Cl)Cc1ccccc1	8.4
COC1=CC(=O)O[C@@H]([C@H](C)C[C@H](C)CC[C@@H](O)C/C(=C/Cl)Cc2ccccc2)C1	15
CC(=O)O[C@H](CC[C@@H](C)C[C@@H](C)[C@H](C/C=C/Cl)OC(C)=O)C/C(=C\Cl)Cc1ccccc1	> 100
C=CC[C@@H](O)/C(C)=C/[C@@H](O)CC/C(=C\Cl)Cc1ccccc1	> 50
COc1cccc2c1C(=O)c1c(O)c3c(c(O)c1C2=O)C[C@@](O)(C(=O)CO)C[C@@H]3O[C@H]1C[C@H](N)[C@H](O)[C@H](C)O1 [DOXORUBICIN]	127
